We go through eight compounds from ChEMBL document CHEMBL3351588, “Design, synthesis and biological evaluation of N-alkyl or aryl substituted isoindigo derivatives as potential dual cyclin-dependent kinase 2 (CDK2)/glycogen synthase kinase 3β (GSK-3β) phosphorylation inhibitors” (Eur J Med Chem, 2014).

For one experiment, the system named is K562. Nature of the experiment: Induction of cell cycle arrest in human K562 cells assessed as accumulation at G2/M phase at 10 uM after 24 hrs by propidium iodide staining based flow cytometry (reference value: 18.96%). The experiment is classed as functional.
Details: not given
For `CN1C(=O)/C(=C2/C(=O)Nc3ccccc32)c2ccccc21` [MEISOINDIGO], the Activity worked out at 10.25%.

In another experiment the test system is A549. Briefly: Cytotoxicity against human A549 cells after 48 hrs by SRB assay. The settings on record: A549, 48 h. The experiment is classed as functional, cell-based. A digest of the protocol: (§1)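 Cells seeded at 5 × 10³ per well and allowed to attach for 12 h, then exposed to a range of drug concentrations in their own medium for 48 h. Fixed with ice-cold TCA for 1 h at 4 °C, washed, then stained with 0.4% SRB for 30 min at room temperature. IC50 is the mean of three independent experiments.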
As for `O=C1Nc2ccccc2/C1=C1\C(=O)N(CCc2ccccc2)c2ccccc21`, the half-maximal inhibitory concentration (IC50) stood at 85.4 µM.
The same measure, in the same setting: the value for `CN1C(=O)/C(=C2/C(=O)Nc3ccccc32)c2ccccc21` [MEISOINDIGO] was 57.3 µM.
`CCCCN1C(=O)/C(=C2/C(=O)Nc3ccccc32)c2ccccc21` returned an IC50 of 30.2 µM.
`CC(C)CN1C(=O)/C(=C2/C(=O)Nc3ccccc32)c2ccccc21`: inhibition was half-maximal at 52.8 µM (IC50).
The compound `O=C1Nc2ccccc2/C1=C1\C(=O)N(c2ccc(F)cc2)c2ccccc21` registered an IC50 of 22.6 µM.
As for `CC(C)N1C(=O)/C(=C2/C(=O)Nc3ccccc32)c2ccccc21`, inhibition was half-maximal at 183 µM (IC50).
Still for that read-out and setting: the value for `CCN1C(=O)/C(=C2/C(=O)Nc3ccccc32)c2ccccc21` was 61 µM; that for `CC(=O)N1C(=O)/C(=C2/C(=O)N(C(C)=O)c3ccccc32)c2ccccc21` was above 200 µM.

In the next experiment the test system is K562. Briefly: Induction of cell cycle arrest in human K562 cells assessed as accumulation at G0/G1 phase at 10 uM after 24 hrs by propidium iodide staining based flow cytometry (reference value: 36.14%). The experiment is classed as functional.
Details: not given
For `CN1C(=O)/C(=C2/C(=O)Nc3ccccc32)c2ccccc21` [MEISOINDIGO], the Activity amounted to 32.25%.

Tested on in a further experiment: not listed separately
Briefly: Cytotoxicity against human HCT116 cells after 48 hrs by SRB assay. It is filed as functional, cell-based. Particulars: HCT-116, 48 h. The method in brief:
as §1
Take `O=C1Nc2ccccc2/C1=C1\C(=O)N(CCc2ccccc2)c2ccccc21`: half-maximal inhibition (IC50) required 85.2 µM.
`CN1C(=O)/C(=C2/C(=O)Nc3ccccc32)c2ccccc21` [MEISOINDIGO] came in with an IC50 of 27 µM.
Regarding `CCCCN1C(=O)/C(=C2/C(=O)Nc3ccccc32)c2ccccc21`, the IC50 was determined as 34.2 µM.
On the same count and under the same terms, the value for `CC(C)CN1C(=O)/C(=C2/C(=O)Nc3ccccc32)c2ccccc21` was 62.2 µM; that for `O=C1Nc2ccccc2/C1=C1\C(=O)N(c2ccc(F)cc2)c2ccccc21` was 40.1 µM; that for `CC(C)N1C(=O)/C(=C2/C(=O)Nc3ccccc32)c2ccccc21` was 149 µM.
On the same count and under the same terms, for `CCN1C(=O)/C(=C2/C(=O)Nc3ccccc32)c2ccccc21` the value was 51 µM.
Turning to `CC(=O)N1C(=O)/C(=C2/C(=O)N(C(C)=O)c3ccccc32)c2ccccc21`, the IC50 was above 200 µM.

The next experiment concerns K562. Briefly: Induction of cell cycle arrest in human K562 cells assessed as accumulation at S phase at 10 uM after 24 hrs by propidium iodide staining based flow cytometry (reference value: 44.90%). It is filed as functional.
Details: not given
`CN1C(=O)/C(=C2/C(=O)Nc3ccccc32)c2ccccc21` [MEISOINDIGO]: the Activity is listed as 57.5%.

Tested on in another experiment: not listed separately
Nature of the experiment: Cytotoxicity against human VEC cells after 48 hrs by SRB assay. It is filed as cell-based.
Details: not given
A digest of the protocol:
as §1
For the compound `O=C1Nc2ccccc2/C1=C1\C(=O)N(CCc2ccccc2)c2ccccc21`, inhibition was half-maximal at 184 µM (IC50).
On the same count and under the same terms, for `CN1C(=O)/C(=C2/C(=O)Nc3ccccc32)c2ccccc21` [MEISOINDIGO] the value was 122 µM; for `CCCCN1C(=O)/C(=C2/C(=O)Nc3ccccc32)c2ccccc21`, 58.1 µM; for `CC(C)CN1C(=O)/C(=C2/C(=O)Nc3ccccc32)c2ccccc21`, 97.4 µM.
As to `O=C1Nc2ccccc2/C1=C1\C(=O)N(c2ccc(F)cc2)c2ccccc21`, 93.5 µM corresponded to half-maximal inhibition (IC50).
In turn, `CC(C)N1C(=O)/C(=C2/C(=O)Nc3ccccc32)c2ccccc21` displayed a half-inhibitory concentration (IC50) above 200 µM.
`CCN1C(=O)/C(=C2/C(=O)Nc3ccccc32)c2ccccc21` registered an IC50 of 73 µM.
In turn, `CC(=O)N1C(=O)/C(=C2/C(=O)N(C(C)=O)c3ccccc32)c2ccccc21` came in with an IC50 above 200 µM.

Another experiment has as its system HeLa. Nature of the experiment: Cytotoxicity against human HeLa cells after 48 hrs by SRB assay. It is filed as functional, cell-based.
Details: not given
A digest of the protocol: as §1
`O=C1Nc2ccccc2/C1=C1\C(=O)N(CCc2ccccc2)c2ccccc21` showed an IC50 above 200 µM.
On the same count and under the same terms, for `CN1C(=O)/C(=C2/C(=O)Nc3ccccc32)c2ccccc21` [MEISOINDIGO] the value was 15.7 µM; for `CCCCN1C(=O)/C(=C2/C(=O)Nc3ccccc32)c2ccccc21`, 80.7 µM; for `CC(C)CN1C(=O)/C(=C2/C(=O)Nc3ccccc32)c2ccccc21`, above 200 µM.
The compound `O=C1Nc2ccccc2/C1=C1\C(=O)N(c2ccc(F)cc2)c2ccccc21` gave an IC50 above 200 µM.
For `CC(C)N1C(=O)/C(=C2/C(=O)Nc3ccccc32)c2ccccc21`, the IC50 was above 200 µM.
On the same count and under the same terms, for `CCN1C(=O)/C(=C2/C(=O)Nc3ccccc32)c2ccccc21` the value was 194 µM; for `CC(=O)N1C(=O)/C(=C2/C(=O)N(C(C)=O)c3ccccc32)c2ccccc21`, above 200 µM.

Another experiment relates to MGC-803. Briefly: Cytotoxicity against human MGC803 cells after 48 hrs by SRB assay. The settings on record: MGC-803, 48 h. The experiment is classed as functional, cell-based. A digest of the protocol:
as §1
In turn, `O=C1Nc2ccccc2/C1=C1\C(=O)N(CCc2ccccc2)c2ccccc21` displayed an IC50 above 200 µM.
Same read-out and setting: for `CN1C(=O)/C(=C2/C(=O)Nc3ccccc32)c2ccccc21` [MEISOINDIGO] the value was 128 µM; for `CCCCN1C(=O)/C(=C2/C(=O)Nc3ccccc32)c2ccccc21`, 87.9 µM.
Take `CC(C)CN1C(=O)/C(=C2/C(=O)Nc3ccccc32)c2ccccc21`: the IC50 was above 200 µM.
Same read-out and setting: for `O=C1Nc2ccccc2/C1=C1\C(=O)N(c2ccc(F)cc2)c2ccccc21` the value was 108 µM; for `CC(C)N1C(=O)/C(=C2/C(=O)Nc3ccccc32)c2ccccc21`, 176 µM.
The same measure, in the same setting: for `CCN1C(=O)/C(=C2/C(=O)Nc3ccccc32)c2ccccc21` the value was 67.2 µM.
For `CC(=O)N1C(=O)/C(=C2/C(=O)N(C(C)=O)c3ccccc32)c2ccccc21`, the IC50 was above 200 µM.

For another experiment, the system named is K562. Briefly: Cytotoxicity against human K562 cells after 48 hrs by SRB assay. The experiment is classed as functional, cell-based. The settings on record: K562, 48 h. The method in brief: as §1
Regarding `O=C1Nc2ccccc2/C1=C1\C(=O)N(CCc2ccccc2)c2ccccc21`, the concentration for half-maximal inhibition (IC50) worked out at 17.1 µM.
`CN1C(=O)/C(=C2/C(=O)Nc3ccccc32)c2ccccc21` [MEISOINDIGO]: the IC50 turned out to be 23.3 µM.
`CCCCN1C(=O)/C(=C2/C(=O)Nc3ccccc32)c2ccccc21` displayed a 50% inhibitory concentration (IC50) of 114 µM.
Still for that read-out and setting: for `CC(C)CN1C(=O)/C(=C2/C(=O)Nc3ccccc32)c2ccccc21` the value was 74.4 µM; for `O=C1Nc2ccccc2/C1=C1\C(=O)N(c2ccc(F)cc2)c2ccccc21`, above 200 µM; for `CC(C)N1C(=O)/C(=C2/C(=O)Nc3ccccc32)c2ccccc21`, above 200 µM.
`CCN1C(=O)/C(=C2/C(=O)Nc3ccccc32)c2ccccc21`: the IC50 was above 200 µM.
`CC(=O)N1C(=O)/C(=C2/C(=O)N(C(C)=O)c3ccccc32)c2ccccc21` had a 50% inhibitory concentration (IC50) above 200 µM.

In another experiment the test system is L1210. Nature of the experiment: Cytotoxicity against mouse L1210 cells after 48 hrs by SRB assay. It is filed as functional, cell-based. The settings on record: L1210, 48 h. The method in brief: as §1
Consider `O=C1Nc2ccccc2/C1=C1\C(=O)N(CCc2ccccc2)c2ccccc21`, for which inhibition was half-maximal at 158 µM (IC50).
In the case of `CN1C(=O)/C(=C2/C(=O)Nc3ccccc32)c2ccccc21` [MEISOINDIGO], it took 167 µM to reach half-maximal inhibition (IC50).
`CCCCN1C(=O)/C(=C2/C(=O)Nc3ccccc32)c2ccccc21` yielded an IC50 of 75.4 µM.
In the case of `CC(C)CN1C(=O)/C(=C2/C(=O)Nc3ccccc32)c2ccccc21`, the IC50 was 73.8 µM.
The compound `O=C1Nc2ccccc2/C1=C1\C(=O)N(c2ccc(F)cc2)c2ccccc21` yielded an IC50 above 200 µM.
In turn, `CC(C)N1C(=O)/C(=C2/C(=O)Nc3ccccc32)c2ccccc21` returned an IC50 above 200 µM.
The same measure, in the same setting: for `CCN1C(=O)/C(=C2/C(=O)Nc3ccccc32)c2ccccc21` the value was 47.5 µM; for `CC(=O)N1C(=O)/C(=C2/C(=O)N(C(C)=O)c3ccccc32)c2ccccc21`, above 200 µM.
